Compound activity: PubChem, Sanford-Burnham Center for Chemical Genomics
SENP6 inh: inhibitors of human SENP6 protease | Q9GZR1 | Recombinant SENP6 catalytic domain, aminoluciferin luminescence | inhibition, % at 10 µM | 330,000 compounds, 1.8% hits | AID 2599;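 active means inhibition above about 50% at the single tested dose, limit read from the data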;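 further: plate controls were DMSO wells with enzyme for no effect and DMSO wells lacking enzyme for full effect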
SENP8 block-1: inhibitors of human SENP8 protease | purified SENP8, Z-RLRGG-aminoluciferin cleavage, luminescence | inhibition, % at 10 µM | 330,000 compounds, 1.2% hits | AID 2540; in the data active means inhibition above about 50%
Target sequence (Q96LD8 whole entry, looked up): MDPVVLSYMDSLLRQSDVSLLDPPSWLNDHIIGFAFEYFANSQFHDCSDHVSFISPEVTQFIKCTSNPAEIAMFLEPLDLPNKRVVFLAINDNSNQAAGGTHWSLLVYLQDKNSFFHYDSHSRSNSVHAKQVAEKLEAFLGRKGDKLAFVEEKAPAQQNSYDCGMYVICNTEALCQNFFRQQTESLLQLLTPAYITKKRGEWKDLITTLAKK
SENP8 block-2: blocks human SENP8 cleavage of Nedd8 substrate | Q96LD8 | recombinant SENP8, Nedd8 substrate fluorescence | inhibition, % at 20 µM | 360,000 compounds, 0.64% hits | AID 602440; in the data active means inhibition mostly above about 40%, no sharp cut-off; inactive means mostly below about 27%
SENP7 inh: SENP7 protease inhibition; Q9BQF6; recombinant SENP7, Z-RLRGG-aminoluciferin luminescence, 40 min; inhibition, % at 5 µM; 330,000 compounds, 1.5% hits;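 active means inhibition above about 50% at the single test dose, limit read from the data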;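 further: plate controls were DMSO with enzyme for no effect and no enzyme buffer wells for full effect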
SENP1 FRET inh: inhibitors of human SENP1 SUMO protease catalytic domain. 360,000 compounds, 0.21% hits. recombinant SENP1 catalytic domain, CyPet-SUMO1-YPet FRET cleavage. Q9P0U3. inhibition, % at 10 µM;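 active means inhibition at least 30% at 10 µM, raw YFP signal under a set limit, fluorescence ratio 0.5 to 1.5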;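 further: 0% = enzyme with DMSO and 100% = no enzyme wells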
Target sequence (Q9P0U3 419-644 limits assumed): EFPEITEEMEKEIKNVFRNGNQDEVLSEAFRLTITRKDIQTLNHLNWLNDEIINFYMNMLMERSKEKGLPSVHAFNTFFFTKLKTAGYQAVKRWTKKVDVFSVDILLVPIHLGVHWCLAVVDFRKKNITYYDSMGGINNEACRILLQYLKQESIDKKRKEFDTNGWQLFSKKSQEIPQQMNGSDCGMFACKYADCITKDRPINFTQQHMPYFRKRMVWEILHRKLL
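System: Recombinant human SENP1 catalytic domain, His6-tagged | Incubation: Enzyme reaction for 50 min at room temperature, dark | Medium: Tris pH 8 with BME, BSA, NP40 and catalase | Also added: 25 nM SUMO1 FRET substrate | Compound: 10 µM single point, 0.5% DMSO | Measured by: FRET fluorescence in CFP and YFP emission channels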
SENP8 conf: human SENP8 inhibition, confirmed | shares compounds with SENP7 inh | Recombinant SENP8, Z-RLRGG-aminoluciferin luminescence, 60 min | inhibition, % at 12.5 µM | 6,200 compounds, 40% hits | AID 488912;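 active means mean inhibition across replicates above about 50%, limit read from the data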
SENP6 conf: human SENP6 inhibition, confirmed | shares compounds with SENP7 inh | recombinant SENP6, Z-RLRGG-aminoluciferin luminescence | inhibition, % at 12.5 µM | 6,200 compounds, 58% hits | AID 488915
SENP7 confirm: human SENP7 inhibition, confirmed; shares compounds with SENP7 inh; 6,200 compounds, 69% hits; inhibition, % at 12.5 µM; recombinant SENP7, Z-RLRGG-aminoluciferin luminescence, 40 min
Casp3 select: caspase-3 inhibition (SENP selectivity assay). shares compounds with SENP7 inh. purified caspase-3, Z-DEVD-aminoluciferin luminescence, 60 min. inhibition, % at 12.5 µM. 6,200 compounds, 60% hits. AID 488918;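 active means mean inhibition above about 50%, limit read from the data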;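 further: plate controls were enzyme with DMSO for no effect and wells without caspase-3 for full effect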
Target sequence (P42574 28-227 limits assumed): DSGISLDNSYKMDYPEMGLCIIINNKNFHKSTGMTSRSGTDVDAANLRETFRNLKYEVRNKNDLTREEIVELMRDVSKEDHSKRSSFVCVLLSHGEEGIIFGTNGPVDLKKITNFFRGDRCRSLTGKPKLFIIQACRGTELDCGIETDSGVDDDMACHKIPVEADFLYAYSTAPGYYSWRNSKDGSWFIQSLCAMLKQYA
Luc interf: interferes with luciferase luminescence in SENP counter-screen; AID 488919; inhibition, % at 12.5 µM; 6,200 compounds, 39% hits; Pre-incubated SENP8/Z-RLRGG-aminoluciferin, luciferase luminescence interference; shares compounds with SENP7 inh;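 active means mean inhibition above about 50% when retested at one dose, limit read from the data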;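 further: plate controls were DMSO wells with completed reaction for no effect and substrate without enzyme for full effect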
Numbers without * were called inactive; · = not tested or not shown. Hits are enriched below; roughly 2.5% of the tested compounds scored in any of these assays.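 How the source made its calls, unless noted: active means mean inhibition above about 50% in the one-dose retest (limit read from the data); inactive means the rest.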

SMILES	SENP6 inh	SENP8 block-1	SENP8 block-2	SENP7 inh	SENP1 FRET inh	SENP8 conf	SENP6 conf	SENP7 confirm	Casp3 select	Luc interf
Brc1cccc(-c2nnc(-c3ccccc3)o2)c1	87.5*	69.7*	14.7	79.4*	-1.7	49.2	71.4*	93.3*	58.7*	17.3
CC1CCCN(S(=O)(=O)c2cccc(C(=O)OCC(=O)N(C)Cc3c(F)cccc3Cl)c2)C1 (centres undefined)	-19.5	-8.6	7.4	-12.8	1.4	·	·	·	·	·
CCCCNc1nc(N)nc(-c2cc(Cl)ccc2O)n1	70.2*	40.6	-431.5	54.2*	-19.3	-9.8	55.5*	85.7*	26.5	5.7
CS(=O)(=O)c1ccc2sc(NC(=O)c3cc4ccccc4o3)nc2c1	77.4*	45.8	-415.2	28.2	0.6	-4.3	-6.5	0.1	37.7	23.3
COc1ccc(-c2cc(-c3ccc(OC)cc3)[nH]n2)cc1	-19.5	6.2	12.1	-1.4	0.1	·	·	·	·	·
Cn1nnc(-c2ccc(OCc3ccccc3F)cc2)n1	97.3*	91.2*	8.4	98.4*	2.5	11.2	94.4*	101.1*	78.7*	22.1
CC(C)N(CCCNC(=O)Cn1c(=O)c2cccn2c2ccc(F)cc21)Cc1ccccc1	-14.3	-1.4	-6.0	61.5*	-1.2	9.8	7.2	-5.3	0.3	-1.5
c1ccc(-c2ccc(-c3cn4c(n3)CCC4)cc2)cc1	86.8*	68.6*	-444.5	72.8*	0.7	79.6*	80.1*	94.7*	66.1*	59.9*
CN(C)c1cccc(C(=O)Nc2cccc(F)c2)c1	29.6	4.0	-347.8	16.3	-1.7	·	·	·	·	·
Cc1ccnc(NC(=O)c2ccc(OCC3CCCO3)cc2)c1 (centres undefined)	83.8*	74.5*	5.4	83.4*	-0.7	82.1*	82.4*	97.4*	94.5*	60.9*
c1ccc(-c2nc(-c3ccncc3)no2)cc1	81.8*	57.7*	18.4	80.1*	2.0	-29.5	-0.8	49.5	32.0	-2.4
O=C(NC1CCCCC1)N1CCN(Cc2nc3ccccc3c(=O)[nH]2)CC1	59.7*	-4.2	30.8	-11.0	1.7	-5.0	-4.9	-6.1	-4.0	-4.3
O=C(Nc1ccc(OCc2ccccc2)cc1)c1cccc([N+](=O)[O-])c1	-4.4	-9.3	15.9	56.3*	2.7	-6.7	-3.9	5.6	5.2	-4.9
Fc1ccccc1N=C1NN=C(c2ccccc2)CS1	-19.4	11.4	-28.1	-0.4	-2.5	·	·	·	·	·
CCn1c(Cc2ccccc2)nnc1SC(C)C(=O)NC1CC1 (centres undefined)	3.4	91.2*	-1.6	2.8	1.3	-3.5	-4.3	-6.1	-2.4	-15.0
Cc1ccc(NC(=O)c2ccccc2F)nc1	74.1*	43.7	-318.4	50.6*	1.8	33.2	58.4*	85.4*	85.8*	48.7
Cn1c2ccccc2c(=O)c2cc(C#CC3=CCCCC3)ccc21	39.0	28.0	-498.1	-0.2	-27.6	·	·	·	·	·
O=S(=O)(O)c1ccc(N=Nc2ccccc2)cc1	67.4*	51.5*	25.9	50.6*	0.0	-5.7	35.6	70.6*	76.4*	53.1*
Cc1nc2ccccc2n1C(=O)N(C)C	3.8	4.6	-9.5	-4.4	-0.6	·	·	·	·	·
COCCNC(=S)NN=C1CCC(c2ccccc2)CC1 (centres undefined)	8.7	5.2	13.5	-5.5	0.5	·	·	·	·	·
COc1cccc(-c2n[nH]nc2C2=CC(=O)C[C@H](c3ccc(F)cc3)C2)c1	·	·	-53.8	·	0.8	·	·	·	·	·
Cc1ccc(C(=O)Nc2nc3ccc(S(C)(=O)=O)cc3s2)o1	-15.2	32.8	-234.7	59.9*	-4.1	56.5*	54.3*	84.5*	85.9*	64.3*
COc1ccc(/C=C/C(=O)Nc2ccccc2C(=O)O)cc1	94.5*	93.2*	-3.7	95.9*	1.2	97.0*	97.0*	100.5*	96.2*	96.2*
Cc1cc(NC(=O)CSc2nc3c(C)cccc3cc2C#N)no1	-4.5	17.2	-11.5	-3.2	20.0	·	·	·	·	·
Cc1nnc(-c2cnn(C)c2N)n1CCCN1CCOCC1	2.8	7.7	-7.9	-3.4	1.8	·	·	·	·	·
SMILES	SENP6 inh	SENP8 block-1	SENP8 block-2	SENP7 inh	SENP1 FRET inh	SENP8 conf	SENP6 conf	SENP7 confirm	Casp3 select	Luc interf
CC(=O)Nc1ccccc1C(=O)C(=O)Nc1ccc(C)c(C)c1	1.6	-5.7	11.8	1.9	-0.6	·	·	·	·	·
Cc1cnc(C)c(Nc2nc(C(N)Cc3ccc(Cl)cc3)cs2)n1 (centres undefined)	·	·	-122.1	·	-14.8	·	·	·	·	·
O=C(O)c1ccc(N=Nc2c(O)ccc3ncccc23)cc1	96.7*	96.9*	37.7	100.4*	7.1	98.6*	99.2*	102.3*	89.1*	61.7*
Cc1ccc(NC(=S)/C(=C(\[O-])c2ccc(C)c([N+](=O)[O-])c2)[n+]2ccccc2)cc1C	-7.8	3.8	·	-3.4	·	·	·	·	·	·
COC(=O)c1cnc(SCC(=O)c2ccccc2)n1C	83.4*	70.9*	12.8	79.0*	1.5	78.7*	77.2*	92.7*	92.3*	79.9*
Cc1ccc(S(=O)(=O)Nc2ccc3ccccc3c2[N+](=O)[O-])cc1	·	·	7.8	·	-0.1	·	·	·	·	·
Cc1cc(C)c(C(O)c2ncc(-c3cccc(F)c3)[nH]2)c(C)c1 (centres undefined)	·	·	6.0	·	-1.5	·	·	·	·	·
O=C(Nc1cccc(F)c1)c1ccc(-c2ccccc2Cl)o1	53.6*	42.4	-6.5	34.3	0.2	46.6	49.6	70.3*	25.4	20.7
CCOC(=O)CC(NC(=O)Cc1ccc(F)cc1)c1ccccc1Cl (centres undefined)	-3.0	-2.7	12.2	5.5	1.7	·	·	·	·	·
O=C(CC(SCc1ccco1)c1ccc(O)cc1)c1cccs1 (centres undefined)	88.9*	88.0*	-3.9	58.1*	11.8	92.9*	91.1*	95.4*	46.2	86.7*
CC(C)NC(=O)c1ccc2c3n(nc2c1)-c1ccccc1CO3	77.1*	78.1*	-112.1	77.6*	-1.9	88.1*	86.6*	97.6*	94.2*	81.1*
c1ccc(OCCSc2nnc3sc4ccccc4n23)cc1	79.7*	68.0*	13.6	15.6	0.7	-4.9	68.1*	88.4*	78.4*	74.6*
O=[N+]([O-])c1cc([N+](=O)[O-])c(Oc2cccnc2Br)cc1NN1CCCCC1	-13.2	2.7	36.5	-3.2	3.1	·	·	·	·	·
